In ChEMBL document CHEMBL4680287, “Ibrexafungerp: An orally active β-1,3-glucan synthesis inhibitor” (Bioorg Med Chem Lett, 2021):
Converted amounts (≈) assume the structure as drawn.

How the values were obtained:
[1] = system: Candida albicans; assay: Antifungal activity against Candida albicans MY1055 infected in ip dosed DBA/2 mouse model of disseminated candidiasis assessed as reduction in fungal burden in kidney administered bid for 7 days by TOKA; type: functional; details: 168 h, time 7 day
In short: (§1)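 Murine disseminated candidiasis model (TOKA) in mice challenged with C. albicans MY1055 at 2.44 x 10^4 CFU/mouse. Dosed PO, or IP where stated. Kidneys collected aseptically 7 days after challenge and CFUs/g counted. Change in log CFU/g is relative to sham-treated controls; significance by two-tailed t test. Clearance is the percentage of kidneys below the detection limit.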

[2] = Half life in rat; type: ADME; details: in vivo
[3] = Clearance in mouse; type: ADME, organism-based; details: in vivo
[4] = Dose normalized AUC in po dosed mouse; type: ADME, organism-based; details: in vivo
[5] = system: Candida parapsilosis; assay: Antifungal activity against Candida parapsilosis ATCC 22019 assessed as fungal growth inhibition; type: functional; details: Lodderomyces parapsilosis, read-out: MIC100
[6] = system: Candida albicans; assay: Antifungal activity against Candida albicans MY1055 infected in DBA/2 mouse model of disseminated candidiasis assessed as reduction in fungal burden in kidney by measuring log change in colony forming units at 25 mg/kg, po bid for 7 days by TOKA; type: functional; details: time 7 day; in short: as §1
[7] = system: Candida parapsilosis; assay: Antifungal activity against Candida parapsilosis ATCC 22019 assessed as reduction in fungal growth; type: functional; details: Lodderomyces parapsilosis
[8] = Oral bioavailability in dog; type: ADME, organism-based, Canis lupus familiaris; details: in vivo
In short: (§2)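 Oral bioavailability calculated as oral AUC normalized to the IV dose, divided by the IV AUC.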

[9] = Dose normalized AUC in po dosed dog; type: ADME, organism-based, Canis lupus familiaris; details: in vivo
[10] = system: Aspergillus fumigatus; assay: Antifungal activity against Aspergillus fumigatus MF5668 infected in DBA/2N mouse assessed as mean survival time at 3.125 mg/kg, ip bid administered for 7 days starting from 15 to 30 mins post infection and measured up to 21 days; type: functional; details: time 7 day
In short: (§3)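 DBA/2N mice were challenged IV with A. fumigatus MF5668 at 6.7 x 10^5 CFU/mouse, then dosed IP twice daily for 7 days. Survival was followed over a 21-day model, and mean survival time in days was recorded per dose group. A sham-treated control group was run alongside.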

[11] = system: Aspergillus fumigatus; assay: Antifungal activity against Aspergillus fumigatus MF5668 infected in DBA/2N mouse assessed as mean survival time at 6.25 mg/kg, ip bid administered for 7 days starting from 15 to 30 mins post infection and measured up to 21 days; type: functional; details: time 7 day; in short: as §3
[12] = system: Aspergillus fumigatus; assay: Antifungal activity against Aspergillus fumigatus MF5668 infected in ip dosed DBA/2N mouse assessed as 90% mouse survival administered bid administered for 7 days starting from 15 to 30 mins post infection and measured up to 21 days; type: functional; details: 168 h, time 7 day
[13] = system: Clavispora lusitaniae; assay: Antifungal activity against Clavispora lusitaniae MY1396 assessed as fungal growth inhibition; type: functional; details: read-out: MIC100
[14] = system: Aspergillus fumigatus; assay: Antifungal activity against Aspergillus fumigatus MF5668 assessed inhibition of fungal growth by measuring morphological changes measured after 24 hrs by microscopy; type: functional; details: read-out: MEC
In short: (§4)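 Microdilution per CLSI protocols in RPMI medium. Read-out is the minimum effective concentration (MEC). Run without serum and with 50% human serum.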

[15] = Inhibition of beta-1,3-glucan synthase in Candida albicans MY1055 microsomal membrane assessed as inhibition of TCA-insoluble material formation using UDP-[3H]-glucose as substrate incubated for 2 hrs in presence of GTP by radioactivity-based assay; type: microsomes, Microsome
In short: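 GS IC50 measured using Candida albicans MY1055 microsomal membrane fragments as the enzyme source.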

[16] = Clearance in rat; type: ADME; details: in vivo
[17] = system: Aspergillus fumigatus; assay: Antifungal activity against Aspergillus fumigatus MF5668 infected in DBA/2N mouse assessed as mouse survival at 3.125 mg/kg, ip bid administered for 7 days starting from 15 to 30 mins post infection and measured up to 21 days relative to control; type: functional; details: 168 h, time 7 day
In short: (§5)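 DBA/2N mice were infected IV with A. fumigatus MF5668 (6.7 x 10^5 CFU/mouse) and treated IP bid for 7 days. Percent survival per dose group was scored at the end of the 21-day survival model and compared with the sham-treated control group.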

[18] = system: Aspergillus fumigatus; assay: Antifungal activity against Aspergillus fumigatus MF5668 infected in DBA/2N mouse assessed as mouse survival at 12.5 mg/kg, ip bid administered for 7 days starting from 15 to 30 mins post infection and measured up to 21 days relative to control; type: functional; details: 168 h, time 7 day; in short: as §5
[19] = system: Aspergillus fumigatus; assay: Antifungal activity against Aspergillus fumigatus MF5668 infected in DBA/2N mouse assessed as mean survival time at 1.56 mg/kg, ip bid administered for 7 days starting from 15 to 30 mins post infection and measured up to 21 days; type: functional; details: time 7 day; in short: as §3
[20] = system: Candida tropicalis; assay: Antifungal activity against Candida tropicalis MY1012 assessed as fungal growth inhibition; type: functional; details: read-out: MIC100
[21] = system: Candida albicans; assay: Antifungal activity against Candida albicans MY1055 assessed as fungal growth inhibition measured after 24 hrs in presence of 50% mouse serum by liquid microdilution method; type: functional
In short: (§6)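 Broth microdilution per CLSI protocols in RPMI medium. Read-out is the MIC, the lowest concentration completely inhibiting fungal growth. Run without serum and with added serum.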

[22] = system: Aspergillus fumigatus; assay: Antifungal activity against Aspergillus fumigatus MF5668 infected in DBA/2N mouse assessed as mouse survival at 6.25 mg/kg, ip bid administered for 7 days starting from 15 to 30 mins post infection and measured up to 21 days relative to control; type: functional; details: 168 h, time 7 day; in short: as §5
[23] = system: Aspergillus fumigatus; assay: Antifungal activity against Aspergillus fumigatus MF5668 infected in ip dosed DBA/2N mouse assessed as 50% mouse survival administered bid administered for 7 days starting from 15 to 30 mins post infection and measured up to 21 days; details: 168 h
[24] = system: Candida albicans; assay: Antifungal activity against Candida albicans MY1055 assessed as reduction in fungal growth; type: functional; in short: as §6
[25] = system: Candida albicans; assay: Antifungal activity against Candida albicans MY1055 assessed as fungal growth inhibition measured after 24 hrs by liquid microdilution method; type: functional; in short: as §6
[26] = Dose normalized AUC in po rhesus monkey; type: ADME, organism-based, Macaca mulatta; details: in vivo
[27] = system: Aspergillus fumigatus; assay: Antifungal activity against Aspergillus fumigatus MF5668 infected in DBA/2N mouse assessed as mouse survival at 1.56 mg/kg, ip bid administered for 7 days starting from 15 to 30 mins post infection and measured up to 21 days relative to control; type: functional; details: 168 h, time 7 day; in short: as §5
[28] = system: Candida albicans; assay: Antifungal activity against Candida albicans MY1055 infected in DBA/2 mouse model of disseminated candidiasis assessed as reduction in fungal burden in kidney by measuring log change in colony forming units at 6.25 mg/kg, po bid for 7 days by TOKA; type: functional; details: time 7 day; in short: as §1
[29] = Half life in rhesus monkey; type: ADME, Macaca mulatta; details: in vivo
[30] = system: Aspergillus fumigatus; assay: Antifungal activity against Aspergillus fumigatus MF5668 infected in DBA/2N mouse assessed as mean survival time at 12.5 mg/kg, ip bid administered for 7 days starting from 15 to 30 mins post infection and measured up to 21 days; type: functional; details: time 7 day; in short: as §3
[31] = system: Candida tropicalis; assay: Antifungal activity against Candida tropicalis MY1012 assessed as reduction in fungal growth; type: functional
[32] = Clearance in rhesus monkey; type: ADME, Macaca mulatta; details: in vivo
[33] = system: Pichia kudriavzevii; assay: Antifungal activity against Candida krusei ATCC 6258 assessed as reduction in fungal growth; type: functional
[34] = system: Candida albicans; assay: Antifungal activity against Candida albicans MY1055 infected in DBA/2 mouse model of disseminated candidiasis assessed as reduction in fungal burden in kidney by measuring log change in colony forming units at 12.5 mg/kg, ip bid for 7 days by TOKA; type: functional; details: time 7 day; in short: as §1
[35] = Oral bioavailability in rat; type: ADME, organism-based; details: in vivo; in short: as §2
[36] = system: Pichia kudriavzevii; assay: Antifungal activity against Candida krusei ATCC 6258 assessed as fungal growth inhibition; type: functional; details: read-out: MIC100
[37] = system: Nakaseomyces glabratus; assay: Antifungal activity against Candida glabrata MY1381 assessed as fungal growth inhibition; type: functional; details: read-out: MIC100
[38] = system: Candida albicans; assay: Antifungal activity against Candida albicans MY1055 infected in DBA/2 mouse model of disseminated candidiasis assessed as reduction in fungal burden in kidney by measuring log change in colony forming units at 12.5 mg/kg, po bid for 7 days by TOKA; type: functional; details: time 7 day; in short: as §1
[39] = Oral bioavailability in mouse; type: ADME, organism-based; details: in vivo; in short: as §2
[40] = Oral bioavailability in rhesus monkey; type: ADME, organism-based, Macaca mulatta; details: in vivo; in short: as §2
[41] = system: Aspergillus fumigatus; assay: Antifungal activity against Aspergillus fumigatus MF5668 assessed inhibition of fungal growth by measuring morphological changes in presence of 50% human serum measured after 24 hrs by microscopy; type: functional; details: read-out: MEC; in short: as §4
[42] = Half life in dog; type: ADME, Canis lupus familiaris; details: in vivo
[43] = Clearance in dog; type: ADME, Canis lupus familiaris; details: in vivo
[44] = Dose normalized AUC in po dosed rat; type: ADME, organism-based; details: in vivo
[45] = system: Clavispora lusitaniae; assay: Antifungal activity against Clavispora lusitaniae MY1396 assessed as reduction in fungal growth; type: functional
[46] = system: Nakaseomyces glabratus; assay: Antifungal activity against Candida glabrata MY1381 assessed as reduction in fungal growth; type: functional
[47] = system: Candida albicans; assay: Antifungal activity against Candida albicans MY1055 assessed as fungal growth inhibition in presence of 50% mouse serum; type: functional; details: read-out: MIC100; in short: as §6
[48] = Half life in mouse; type: ADME, organism-based; details: in vivo
[49] = system: Candida albicans; assay: Antifungal activity against Candida albicans MY1055 assessed as reduction in fungal growth in presence of 50% mouse serum; type: functional; in short: as §6

CC(C)[C@@H](C)[C@@]1(C)CC[C@]2(C)[C@H]3CC[C@@H]4[C@@]5(COC[C@@]4(C)[C@@H](OC[C@](C)(N)C(C)(C)C)[C@H](n4ncnc4-c4ccncc4)C5)C3=CC[C@@]2(C)[C@@H]1C(=O)O [IBREXAFUNGERP]
ED99 [1]: 0.84 mg/kg
half-life [2]: 498 min
clearance [3]: 14 mL/min/kg
AUC/dose [4]: 0.59 µM·kg·h/mg
MIC [5]: 0.5 µg/mL (≈ 0.685 µM)
Activity [6]: -4.6 deltalog10CFU
MIC50 [7]: < 0.03 µg/mL
bioavailability [8]: 18%
AUC/dose [9]: 1.07 µM·kg·h/mg
MST [10]: 12.2 days
MST [11]: 19.2 days
ED90 [12]: 8.9 mg/kg
MIC [13]: 2 µg/mL (≈ 2.74 µM)
minimal effective concentration [14]: < 0.03 µg/mL
IC50 [15]: 1 ng/mL
clearance [16]: 8 mL/min/kg
survival at 3.125 mg/kg [17]: 20%
survival at 12.5 mg/kg [18]: 90%
MST [19]: 5.1 days
MIC [20]: 8 µg/mL (≈ 11 µM)
MIC [21]: 0.5 µg/mL
survival at 6.25 mg/kg [22]: 90%
ED50 [23]: 4.5 mg/kg
MIC50 [24]: < 0.03 µg/mL
MIC [25]: 0.06 µg/mL (≈ 0.0822 µM)
AUC/dose [26]: 0.33 µM·kg·h/mg
survival at 1.56 mg/kg [27]: 0%
Activity [28]: -2.2 deltalog10CFU
half-life [29]: 342 min
MST [30]: 19.4 days
MIC50 [31]: 1 µg/mL (≈ 1.37 µM)
clearance [32]: 11 mL/min/kg
MIC50 [33]: 2 µg/mL (≈ 2.74 µM)
Activity [34]: -3.99 deltalog10CFU
bioavailability [35]: 23%
MIC [36]: 4 µg/mL (≈ 5.48 µM)
MIC [37]: 1 µg/mL (≈ 1.37 µM)
Activity [38]: -3.2 deltalog10CFU
bioavailability [39]: 34%
bioavailability [40]: 16%
minimal effective concentration [41]: 0.25 µg/mL
half-life [42]: 678 min
clearance [43]: 4 mL/min/kg
AUC/dose [44]: 0.69 µM·kg·h/mg
MIC50 [45]: 1 µg/mL (≈ 1.37 µM)
MIC50 [46]: 1 µg/mL (≈ 1.37 µM)
MIC [47]: 0.5 µg/mL
half-life [48]: 264 min
MIC50 [49]: 0.25 µg/mL
